Published values pooled from the literature.
Lines come from different studies, so protocols differ.
Target: Phosphatidylinositol 4-phosphate 3-kinase C2 domain-containing subunit beta (PIK3C2B, Homo sapiens, UniProt O00750)

Structure (SMILES)	test	setting	remaining binding
CN(CCCC(F)(F)F)c1nccc(-c2cnn3ncccc23)n1	binding	1 µM	100%
C[C@@H](c1ccc(-n2cnc3c(N)ncnc32)cc1)N1CCc2nn(C)c(Cc3ccccc3)c2C1=O	binding, competition with immobilised ligand	0.1 µM	87%
O=C(NCCCN1CCOCC1)c1ccc(Nc2ncc(Cl)c(-c3ccc(Cl)s3)n2)cc1	binding, competition with immobilised ligand	1 µM	100%
CN(c1nccc(-c2cnn3ncccc23)n1)C1CC1	binding	1 µM	100%
c1cncc(-c2cccc(Nc3nccc(NC4CCCCC4)n3)c2)c1	binding, competition with immobilised ligand	10 µM	81%
COCCOc1nc(-c2ccc(Cl)nc2)nc2c1CN(C(=O)c1ncn3ccccc13)CC2	cell-free assay, competition with immobilised ligand	0.1 µM	100%
N[C@H]1CCN(c2nccc(-c3cnn4ncccc34)n2)C1	binding	1 µM	100%
CC1=C(C#N)C(c2ccc3c(c2)c(NC(=O)c2ccccc2C)nn3C)C(C#N)=C(C)N1	cell-free assay, competition with immobilised ligand	1 µM	76%
CNC(=O)[C@@H]1CC[C@@H](n2c(-c3ccc4cnccc4c3)nc3ccc(C(=O)NCc4cccc(C(N)=O)c4)cc32)C1	binding, competition with immobilised ligand	1 µM	100%
O=S(=O)(NC1CCC(c2cc(F)ccc2F)(S(=O)(=O)c2ccc(Cl)cc2)CC1)C(F)(F)F (stereo not drawn)	cell-free assay, competition with immobilised ligand	1 µM	100%
O=C(c1ccc(Nc2ncc(Cl)c(-c3cc4ccccc4s3)n2)cc1)N1CCC(N2CCCC2)CC1	binding, competition with immobilised ligand	1 µM	100%
CCS(=O)(=O)c1cc2cc(C[C@@](O)(CC(C)(C)c3ccc(F)cc3C(N)=O)C(F)(F)F)[nH]c2cn1	cell-free assay, competition with immobilised ligand	1 µM	86%
c1cnn2ncc(-c3ccnc(N4CCC45COC5)n3)c2c1	binding	1 µM	82%
FC(F)(F)Oc1cccc(-c2cnc3ccc(-c4ccncc4)nn23)c1	cell-free assay, competition with immobilised ligand	5 µM	54%
CCN1CCN(Cc2ccc(C(=O)Nc3ccc(C)c(Oc4ccc5c(c4)CC(=O)N5)c3)cc2C(F)(F)F)CC1	binding, competition with immobilised ligand	1 µM	66%
CN(C)c1ncc(F)c(-c2cnn3ncccc23)n1	binding	1 µM	76%
O=C(c1ccc(Nc2ncc(Cl)c(-c3ccc(Cl)s3)n2)cc1)N1CCC(N2CCCC2)CC1	binding, competition with immobilised ligand	1 µM	98%
C=CC(=O)N1CCC(C(=O)NCC(=O)N2CCN(c3nc(-c4cnc(N)nc4C(F)F)nc(N4CCOCC4)n3)CC2)CC1	binding, competition with immobilised ligand	1 µM	21%
C[C@H](c1ccnc(Nc2nc3ccc(-c4cc(N(C)C)ncn4)cc3[nH]2)c1)N1CCN(C(=O)CC(F)(F)F)CC1	cell-free assay, competition with immobilised ligand	0.1 µM	97%
COc1cnc(Nc2cccc(S(N)(=O)=O)c2)nc1N1CCN(c2ccccc2)CC1	binding, competition with immobilised ligand	1 µM	100%
C[C@@H]1CN(c2cc(-c3nn(C)c4ccc(OC5(C)CC5)cc34)ncn2)C[C@H](C)O1	cell-free assay, competition with immobilised ligand	1 µM	70%
C[C@H]1CCN(c2nccc(-c3cnn4ncccc34)n2)C1	binding	1 µM	91%
COc1ccc2c(O[C@@H]3C[C@H]4C(=O)N[C@]5(C(=O)O)CC5/C=C\CCCCC[C@H](NC(=O)OC5CCCC5)C(=O)N4C3)cc(-c3csc(NC(=O)C(C)C)n3)nc2c1C (stereo partly drawn)	cell-free assay, competition with immobilised ligand	1 µM	82%
O=C(Nc1c[nH]nc1C(=O)NC1CCNCC1)c1cc(F)cc(F)c1	binding, competition with immobilised ligand	1 µM	100%
